Source: PubChem BioAssay (several laboratories)
CHOP UPR activ – apoptotic UPR (CHOP) activation | 330,000 tested, 0.34% active | CHO-CHOP luciferase reporter, luminescence; percent of tunicamycin response over DMSO baseline | activation, % at 10 µM;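 active means at 10 µM dose, activation of 40% or more, normalized to positive control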
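Test system: CHO CHOP reporter cells. Input: 500 CHO-CHOP cells per well. Medium: F12 with 10% FBS. Technique: luciferase luminescence. Measure: percent activation relative to tunicamycin control. Dosing: 10 µM compound, 0.5% DMSO. Timing: 16-18 h cell attachment, then 6 h compound exposure, 37 °C.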
Beta cell apopt – blocks beta cell apoptosis; INS-1E cytokine-induced death, ATP luminescence, 48 h; percent of positive-control rescue, neutral wells zero; protection from apoptosis, % (no concentration beside the values); 300,000 tested, 0.8% active;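 active means Every replicate reaches about 75%, or at least half do and their mean reaches it too, limit read from the data; inconclusive means At least half of replicates reach the limit but their mean does not; inactive means Under half of replicates reach the limit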;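 further: higher means more ATP so stronger rescue from cytokine killing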
CSC inhib – blocks cancer stem cells. cancer stem cell-like cells viability, luminescence. inhibition, % at 7.5 µM. 300,000 tested, 1.1% active. AID 2717; in the data active means inhibition above about 75%; inconclusive means no clear call, values can overlap the other calls; tested in HMLE shEcad cells
XBP1 UPR activ – activators of adaptive arm of unfolded protein response (XBP1). CHO-XBP1 luciferase reporter, IRE1-XBP1 UPR activation, luminescence; percent of tunicamycin response, DMSO as zero. activation, % at 20 µM. 330,000 tested, 0.33% active. AID 463104;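 active means versus positive control, 20 µM dose yields 30% or more activation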
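assay system = CHO-XBP1 luciferase reporter cells | amount = 1000 cells/well | buffer or medium = F12 plus 10% FBS | compound dosing = single point, 20 µM final compound, 1% DMSO | incubation = 16-18 h cell attachment at 37 °C, then 6 h compound exposure | detection = Steady-Glo luminescence read | controls = tunicamycin 10 µg/mL and vehicle-only wells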
SKKanGAS inh – inhibitors of SKKanGAS S. pyogenes growth in kanamycin (SK-promoter or general growth effect); BacTiter-Glo, 6 h; inhibition, % at 7.5 µM; 300,000 tested, 1.3% active;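 active means mean replicate score, as percent of positive control median, at least 50; inconclusive means mean below 50 but one replicate at or above 50; inactive means mean and every replicate below 50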;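 further: strain carries kanamycin resistance gene driven by streptokinase promoter and grows in 40 µg/ml kanamycin; loss of luminescence reflects streptokinase promoter inhibition or plain growth inhibition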
Mdm2 MdmX PPI – human Mdm2/MdmX binding inhibition. SaOS-2 split-luciferase Mdm2/MdmX complementation, luminescence. O15151+Q00987. 330,000 tested, 3% active. inhibition, % at 8 µM;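 active means inhibition of at least 50% at 8 µM in the primary screen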
Target sequence (O15151 whole entry, looked up): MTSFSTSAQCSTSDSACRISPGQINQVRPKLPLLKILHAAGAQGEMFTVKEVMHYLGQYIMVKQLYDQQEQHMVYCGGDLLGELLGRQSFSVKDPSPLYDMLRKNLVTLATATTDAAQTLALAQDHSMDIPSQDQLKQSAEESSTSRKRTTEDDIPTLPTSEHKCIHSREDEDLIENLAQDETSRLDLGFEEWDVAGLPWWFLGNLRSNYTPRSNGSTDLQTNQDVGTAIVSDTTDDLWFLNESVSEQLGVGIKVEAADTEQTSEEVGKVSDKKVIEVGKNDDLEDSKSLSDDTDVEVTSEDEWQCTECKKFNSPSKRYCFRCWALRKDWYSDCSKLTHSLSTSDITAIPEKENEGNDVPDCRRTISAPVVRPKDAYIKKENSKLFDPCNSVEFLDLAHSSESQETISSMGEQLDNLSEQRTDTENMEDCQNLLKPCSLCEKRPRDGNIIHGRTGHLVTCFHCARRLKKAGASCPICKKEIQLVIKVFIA
Target sequence (Q00987 whole entry, looked up): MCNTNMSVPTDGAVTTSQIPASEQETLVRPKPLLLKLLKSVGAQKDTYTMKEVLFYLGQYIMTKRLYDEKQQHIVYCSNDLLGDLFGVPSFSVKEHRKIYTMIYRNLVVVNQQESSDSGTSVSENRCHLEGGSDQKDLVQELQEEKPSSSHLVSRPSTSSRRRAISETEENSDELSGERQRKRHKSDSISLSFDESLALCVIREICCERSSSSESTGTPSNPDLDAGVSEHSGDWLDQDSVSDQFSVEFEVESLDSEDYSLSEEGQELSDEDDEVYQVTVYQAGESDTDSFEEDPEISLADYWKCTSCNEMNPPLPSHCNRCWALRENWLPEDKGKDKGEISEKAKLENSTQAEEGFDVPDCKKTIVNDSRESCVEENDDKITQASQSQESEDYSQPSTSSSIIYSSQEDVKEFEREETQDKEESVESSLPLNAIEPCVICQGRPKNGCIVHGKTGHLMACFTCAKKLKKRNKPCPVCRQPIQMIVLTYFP
Mdm2 MdmX conf – confirmation of human Mdm2/MdmX interaction inhibitors; 10,000 tested, 55% active; shares compounds with Mdm2 MdmX PPI; Mdm2-MdmX binding, luminescent assay; inhibition, % at 8 µM; in the data active means inhibition above about 40%
Full FLuc ctr – counter-screen for Mdm2/MdmX inhibitors: full-length luciferase. SaOS-2 full-length luciferase counterscreen, luminescence. shares compounds with Mdm2 MdmX PPI. inhibition, % at 8 µM. 6,200 tested, 77% active. AID 504607;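 active means mean inhibition at 8 µM reaching about 37%, which flags the compound as non-specific, limit read from the data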;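 further: p53-null SaOS-2 cells with luciferase driven by a doxycycline-inducible promoter; compound on cells about two nights before reading with doxycycline added after day one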
Each line names hits and unclear results; the compound was inactive in the other large screens (follow-up assays come after a bar, where shown). Shown are actives, neighbours in structure and some others; about 4.8% of the full set was active somewhere.

CCN(CC)CCCN(C(=O)c1ccc(OC)cc1)c1nc(-c2ccc(OC)cc2)cs1	Mdm2 MdmX PPI 50 | Mdm2 MdmX conf 40 | Full FLuc ctr 58
c1ccc(-c2ccc(-c3nc(-c4ccccn4)no3)cc2)cc1	Mdm2 MdmX PPI 97 | Mdm2 MdmX conf 89 | Full FLuc ctr inactive
CN(CC1CCCO1)S(=O)(=O)c1ccc(C(=O)Nc2nc(-c3ccccn3)cs2)cc1 (stereo not drawn)	Beta cell apopt 104, Mdm2 MdmX PPI 89 (no result: SKKanGAS inh) | Mdm2 MdmX conf 80 | Full FLuc ctr inactive
CN(CC(=O)Nc1ccc(Cl)c(C(F)(F)F)c1)C(=O)CCCNC(=O)c1ccc(Cl)cc1	none (no result: SKKanGAS inh)
COc1ccc(CCN(C)C(=O)CNC(=O)Cc2cccc3ccccc23)cc1OC	none
Cc1sc2ncnc(Sc3nnnn3-c3ccc(Cl)cc3)c2c1C	SKKanGAS inh inconclusive, Mdm2 MdmX PPI 101 | Mdm2 MdmX conf 79 | Full FLuc ctr 54
CC(=O)Nc1ccc(SCC(=O)c2cc(C)n(Cc3cccs3)c2C)cc1	CSC inhib 106.0, Mdm2 MdmX PPI 74.5 | Mdm2 MdmX conf inactive
CCOC(=O)c1c(S(=O)(=O)NCCCc2ccco2)c(C)n(C)c1C	none (no result: Beta cell apopt)
O=C(N/N=C(\Cc1ncc[nH]1)c1ccccc1)c1ccccc1	Mdm2 MdmX PPI 76 | Mdm2 MdmX conf 53 | Full FLuc ctr inactive
COc1cccc(/C=N/Nc2ccc(C(=O)O)cc2)c1O	Mdm2 MdmX PPI 54 | Mdm2 MdmX conf inactive
CCC(=O)NC(C)c1cc(Cl)c2ccccc2c1O (stereo not drawn)	none (no result: SKKanGAS inh)
COc1ccc(Cn2c(C(C)C)nc3sc4ccccc4c(=O)c3c2=O)cc1	none
O=C(Nc1ccc(-c2nc3ccc(NC(=O)c4cccs4)cc3[nH]2)cc1)c1cccs1	CSC inhib 102, Mdm2 MdmX PPI 95 | Mdm2 MdmX conf 47 | Full FLuc ctr inactive
O=C(CN1C(=O)c2ccccc2S1(=O)=O)c1ccccc1Cl	Mdm2 MdmX PPI 58.3 (no result: Beta cell apopt) | Mdm2 MdmX conf 55.2 | Full FLuc ctr 82.0
COc1ccccc1C(=O)NNC1=C(C(=O)C(F)(F)F)CCC1	Mdm2 MdmX PPI 70 | Mdm2 MdmX conf 58 | Full FLuc ctr 72
CCOc1ccc(N(CC(=O)NC2CCCCC2)C(=O)CSc2nnc(COc3ccccc3)o2)cc1	Mdm2 MdmX PPI 55 | Mdm2 MdmX conf inactive
CC(C)c1nnc(NC(=O)CC(=O)Nc2ccccc2C(=O)O)s1	Mdm2 MdmX PPI 67 | Mdm2 MdmX conf 47 | Full FLuc ctr 74
COC(=O)c1ccccc1NC1=C/C(=N\S(=O)(=O)c2cccs2)c2ccccc2C1=O	Beta cell apopt 96, CSC inhib 102, Mdm2 MdmX PPI 100 | Mdm2 MdmX conf 79 | Full FLuc ctr 58
Cc1noc(C)c1S(=O)(=O)NCc1cccc(Cl)c1	none (no result: SKKanGAS inh)
O=C(Nc1ccccc1)Nc1cccc(Cl)c1Cl	none
COc1ccc(COc2ccsc2C(=O)Nc2ccc(Cl)c(Cl)c2)cc1	Mdm2 MdmX PPI 76 | Mdm2 MdmX conf inactive
CCn1c2ccccc2c2cc(NC(=O)c3coc(=O)c(Br)c3)ccc21	CHOP UPR activ 100, XBP1 UPR activ 73, Mdm2 MdmX PPI 74 | Mdm2 MdmX conf inactive | Full FLuc ctr 38
COc1ccc(-c2csc(NC(=O)CCn3cnc4ccccc4c3=O)n2)cc1OC	Mdm2 MdmX PPI 58 | Mdm2 MdmX conf inactive
CC(=O)c1c(C)[nH]c(C(=O)OCC(=O)Nc2cc(Cl)ccc2[N+](=O)[O-])c1C	none
CC1CCN(CCCNC(=O)C2CCC(CNS(=O)(=O)c3ccccc3)CC2)CC1 (stereo not drawn)	none
CCOc1ccc(C(CC(=O)O)NC(=O)C(c2ccccc2)c2ccccc2)cc1OC (stereo not drawn)	none (no result: SKKanGAS inh)
CC(C)(C)c1ccc(Cn2nnc3c(=O)[nH]c(C4CCCN(C(=O)Cc5cccs5)C4)nc32)cc1 (stereo not drawn)	none
O=S(=O)(NCC1CCCO1)c1ccccc1F (stereo not drawn)	none (no result: Beta cell apopt)
CN(CCCNC(=O)c1cc2c(Cl)nc3ccccc3c2s1)Cc1ccccc1	none
Cc1ccc(S(=O)(=O)Nc2ccc3c(c2)C(=O)N([C@H](C)CO)C[C@H](C)[C@@H](CN(C)Cc2ccc(-c4ccccc4)cc2)O3)cc1	Mdm2 MdmX PPI 77 (no result: SKKanGAS inh) | Mdm2 MdmX conf inactive
Cc1[nH]c2ccc(C(=O)N3CCN(c4cccc(Cl)c4)CC3)cc2c1C	Mdm2 MdmX PPI 51 | Mdm2 MdmX conf 57 | Full FLuc ctr 56
Cc1sc(NC(=O)c2ccco2)nc1-c1ccc2c(c1)CC(C)N2C(=O)C1CC1 (stereo not drawn)	Mdm2 MdmX PPI 85 | Mdm2 MdmX conf 55 | Full FLuc ctr 53
COc1ccc(C(C)=O)cc1COC(=O)c1cc(=O)c2ccccc2o1	none
Cc1ccc(-n2nc3c(c2NC(=O)C2CC2)CS(=O)(=O)C3)cc1	none
Cc1cccc(OCC(=O)NCCCNC(=O)c2ccco2)c1	none (no result: Beta cell apopt)
CCC(=O)N1CCN(c2ccc(Cl)cc2NC(=O)c2cccc([N+](=O)[O-])c2)CC1	Mdm2 MdmX PPI 54.9 | Mdm2 MdmX conf inactive
Cc1cc(=O)oc2c(C)c(OCC(=O)c3ccccc3)ccc12	none
Cc1ccc(-c2n[nH]c(=S)nc2-c2ccc(C)cc2)cc1	none (no result: CHOP UPR activ, XBP1 UPR activ, Mdm2 MdmX PPI)
O=[N+]([O-])c1ccc(O)c(/C=N\N=C2c3ccccc3-c3ccccc32)c1	Mdm2 MdmX PPI 93 | Mdm2 MdmX conf 91 | Full FLuc ctr 46
COc1ccc(C(=O)N/C(=C\c2cn(C)c3ccccc23)C(=O)NCCN2CCOCC2)cc1OC	none
COc1ccc(NC(=O)CC2Nc3cc(C)c(C)cc3NC2=O)c([N+](=O)[O-])c1 (stereo not drawn)	Mdm2 MdmX PPI 88 | Mdm2 MdmX conf inactive
N#Cc1ccc(OCC(=O)Nc2ccc(S(=O)(=O)N3CCOCC3)cc2)cc1	none (no result: Beta cell apopt, CSC inhib, SKKanGAS inh)
Cc1ccc(S(=O)(=O)Nc2cccc3c2O[C@H](CN(C)Cc2ccc(-c4ccccc4)cc2)[C@@H](C)CN([C@H](C)CO)C3=O)cc1	Mdm2 MdmX PPI 53 (no result: CSC inhib, SKKanGAS inh) | Mdm2 MdmX conf inactive
COc1ccc(NC(=O)c2ccc(NC(=O)CSc3nc(N)cc(=O)[nH]3)cc2)cc1	none (no result: SKKanGAS inh)
COc1ccc2c(c1)-c1c(ssc1=S)C(C)(C)N2C(=O)CSC1=NCCS1	Mdm2 MdmX PPI 64.0 | Mdm2 MdmX conf inactive
COc1cccc(/C=N\NC(=O)c2ccc(Cn3cc(Br)c([N+](=O)[O-])n3)o2)c1O	Beta cell apopt 96.0, Mdm2 MdmX PPI 59.5 | Mdm2 MdmX conf 73.5 | Full FLuc ctr 43.0
CC1(C)c2ssc(=S)c2-c2ccccc2N1C(=O)CSC1=NCCS1	Mdm2 MdmX PPI 51.9 | Mdm2 MdmX conf inactive
